The results in this text go back to PubChem BioAssay.

Active and inactive are the calls of the source.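 How the source made its calls, unless noted: active means viability at or below 30% in both replicate assays; inconclusive means viability at or below 30% in just one of the two assays; inactive means the rest.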

Assay [1] is described as follows: Her2 expression decrease, cell viability multiplex – SKBR3 breast tumor cells, AlphaScreen, ATP viability, primary screen (AID 461;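 active means Her2 level under about 52% in both replicate screens, with viability over 70% of control, limit read from the data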;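 on Her2 level: lower value means less Her2 protein in the cells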;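 on viability: percent of carrier control wells set as 100% viability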). The settings on record: SKBR3 Her2 protein level, 18-24 h, measured here: SKBR3 viability, ATP luminescence, at 10 µM. On the technique in general: Bead proximity is the source of the signal in Alpha formats.
The target in assay [2] is Receptor tyrosine-protein kinase erbB-2 (Homo sapiens) (UniProt P04626). Described as above. The settings on record: 18-24 h, at 10 µM, stronger effect = lower value.
The nature of assay [3]: reduced viability of SK-BR-3 breast cancer cells – cell-based, 24 h, human, pilot screen (AID 572;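 active means viability at or below 10% of carrier control in both of two separate runs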;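 further: compound exposure lasted between 18 and 24 h rather than exactly 24 h; 100% = carrier-treated control wells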). Conditions: SK-BR-3 viability, CellTiter-Glo luminescence, at 10 µM, stronger effect = lower value. A general note: Cellular ATP, detected with luciferase, serves as a proxy for viable cell number.
The nature of assay [4]: HUVEC growth inhibition – cell-based, human, primary screen (AID 575).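 Further: 100% = median of untreated cell wells with 0.1% DMSO on each plate.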 Conditions: HUVEC proliferation, CellTiter-Glo luminescence, 72 h; at 10 µM; stronger effect = lower value. The gist of the method:
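system = HUVEC primary cells | amount = 1250 cells/well | buffer or medium = supplemented EBM, 2% fetal bovine serum | dosing = single-point 10 µM, DMSO 0.1% final | times = 72 h compound incubation | detection = CTG luminescence | read-out = % viability relative to median vehicle-well signal on each plate | control set = vehicle and MePR control wells | format = collagen-coated 384-well format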

Assay [5] can be described thus: H69AR cell proliferation blockers – human, duplicate replicates, primary screen (AID 580;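 active means viability at or under a set limit in both replicates, limit being median viability minus 3 SD, cut at about 48% in these data, passing the limit was not always enough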;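 further: 100% = mean luminescence of untreated wells and 0% = no signal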). Conditions: H69AR lung tumor cells viability, ATP luminescence, 72 h; at 10 µM; stronger effect = lower value.
Assay [6] is described as follows: MRP1 drug-resistance reversers in H69AR cells – cell-based, doxorubicin co-treatment, pilot screen (AID 601;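 active means viability loss from added drug above about 55%, and viability with drug at most 40%, in both replicates, limit read from the data, passing the limit was not always enough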). The settings on record: CellTiter-Glo, 72 h, at 10 µM; for differential viability (reversal): stronger effect = higher value.
Assay [7] is described as follows: yeast transport mutant growth inhibition pilot in 384-well plates, post-Golgi transport modulator project (AID 636; in the data active means inhibition above about 31%). Conditions: absorbance 615 nm, about 18 h, stronger effect = higher value.
Assay [8] is described as follows: growth suppression of yeast trafficking mutant, preliminary HTS, modulators of trafficking downstream of Golgi apparatus project, 1536-format plate, OD 615 nm (AID 637; in the data active means inhibition above about 30%). The settings on record: yeast transport mutant growth, absorbance 615 nm, 18 h; stronger effect = higher value.
[9] abbreviates: H69AR cells + 2 uM doxorubicin, measured here: viability with 2 uM doxorubicin, stronger effect = lower value.
Where [10] appears, read: H69AR cells, compound alone cytotoxicity.

Receptor tyrosine-protein kinase erbB-2 (Homo sapiens), sequence (P04626 whole entry, looked up): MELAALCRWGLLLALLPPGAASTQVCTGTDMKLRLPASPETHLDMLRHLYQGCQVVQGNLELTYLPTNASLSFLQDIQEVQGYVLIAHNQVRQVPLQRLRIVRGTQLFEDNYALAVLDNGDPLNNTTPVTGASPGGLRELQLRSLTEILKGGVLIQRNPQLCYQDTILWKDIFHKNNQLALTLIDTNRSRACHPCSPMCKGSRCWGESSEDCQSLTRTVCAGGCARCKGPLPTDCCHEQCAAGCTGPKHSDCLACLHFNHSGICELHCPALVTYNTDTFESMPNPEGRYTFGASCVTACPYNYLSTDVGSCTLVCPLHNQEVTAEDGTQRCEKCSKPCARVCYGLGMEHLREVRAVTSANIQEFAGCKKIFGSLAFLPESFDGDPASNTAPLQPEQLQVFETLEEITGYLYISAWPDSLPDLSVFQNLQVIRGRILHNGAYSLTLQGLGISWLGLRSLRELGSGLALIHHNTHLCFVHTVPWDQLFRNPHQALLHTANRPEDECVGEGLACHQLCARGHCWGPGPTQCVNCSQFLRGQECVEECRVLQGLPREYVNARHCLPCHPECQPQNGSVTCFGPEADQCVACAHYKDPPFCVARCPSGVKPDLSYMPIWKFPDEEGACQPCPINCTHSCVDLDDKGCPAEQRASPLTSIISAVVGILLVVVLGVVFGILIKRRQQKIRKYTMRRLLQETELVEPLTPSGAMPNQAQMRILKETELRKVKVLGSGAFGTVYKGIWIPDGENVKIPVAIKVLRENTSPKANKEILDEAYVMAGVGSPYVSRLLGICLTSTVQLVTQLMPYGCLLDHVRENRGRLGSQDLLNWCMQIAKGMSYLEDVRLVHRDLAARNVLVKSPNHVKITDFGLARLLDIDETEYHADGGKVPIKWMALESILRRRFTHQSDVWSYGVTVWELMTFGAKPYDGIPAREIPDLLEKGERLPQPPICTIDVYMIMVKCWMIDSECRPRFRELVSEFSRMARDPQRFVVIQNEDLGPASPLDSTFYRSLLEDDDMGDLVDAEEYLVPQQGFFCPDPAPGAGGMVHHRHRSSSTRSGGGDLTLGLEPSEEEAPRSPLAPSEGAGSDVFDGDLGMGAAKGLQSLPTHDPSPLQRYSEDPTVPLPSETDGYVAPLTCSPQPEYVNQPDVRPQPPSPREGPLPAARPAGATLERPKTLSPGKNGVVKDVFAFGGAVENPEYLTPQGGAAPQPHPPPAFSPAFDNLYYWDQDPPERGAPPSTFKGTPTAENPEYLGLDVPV

A word on the viability: it is a read-out of living cells in per cent, often relative to untreated cells. For orientation: inhibition means the change of the read-out against control, counted positive when it falls. As to `CC(=O)c1cc(F)c(N2CCN(C(=O)Cc3ccccc3)CC2)cc1C`, the viability in assay [1] is 96.5%; in assay [3] it was 96.5% (inactive); in assay [4], 107% (inactive); in assay [5] it was 93.5% (inactive); in assay [6] (setting [9]), 101%; in assay [6] (setting [10]), 93.5%. Further, the Her2 level in assay [2] was 97% (inactive). Besides, the differential viability (reversal) in assay [6] (H69AR cells + 2 uM doxorubicin) is -7.49% (inactive). Also, the results for the inhibition in assay [7] and in assay [8] were 0% (inactive) and -4.35% (inactive), respectively.
With `CCCCS(=O)(=O)NC1=NCN(C2CCN(Cc3ccccc3)CC2)CN1`, the viability in assay [1] is 116%; in assay [3], 116% (inactive); in assay [4], 91.5% (inactive); in assay [5] it was 111% (inactive); in assay [6] (setting [9]), 101%; in assay [6] (setting [10]), 111%. Moreover, the Her2 level in assay [2] is 98.5% (inactive). In addition, the differential viability (reversal) in assay [6] (H69AR cells + 2 uM doxorubicin) was 9.66% (inactive). Also, the values for the inhibition in assay [7] and in assay [8] were -2.7% (inactive) and -2.22% (inactive), respectively.
On to `CC(C)(C)C(=O)Cn1c(=N)n(Cc2ccccc2)c2ccccc21`, for which the viability was 84.5% in assay [1]; 84.5% (inactive) in assay [3]; 53.3% (inactive) in assay [4]; 76.2% (inactive) in assay [5]; 77.1% in assay [6] (setting [9]); 76.2% in assay [6] (setting [10]). Further, the Her2 level in assay [2] was 81.5% (inactive). The differential viability (reversal) in assay [6] (H69AR cells + 2 uM doxorubicin) is -0.985% (inactive). Besides, the inhibition is -3.2% (inactive) in assay [7] and -2.3% (inactive) in assay [8].
As to `COc1ccc(CC(NC(C)=O)C(=O)NC2CCN(c3nc(C)cc(C)c3C#N)CC2)c(OC)c1` (stereo not given), the viability was 102% in assay [1]; 102% (inactive) in assay [3]; 117% (inactive) in assay [4]; 104% (inactive) in assay [5]; 105% in assay [6] (setting [9]); 104% in assay [6] (setting [10]). Also, the Her2 level in assay [2] was 100% (inactive). Moreover, the differential viability (reversal) in assay [6] (H69AR cells + 2 uM doxorubicin) was -0.69% (inactive). For the same compound, the inhibition in assay [7] is -0.41% (inactive); in assay [8], 2.17% (inactive).
Take `CCOc1ccccc1OCC(=O)Nc1nnc(COC)s1`: the viability is 89% in assay [1]; 89% (inactive) in assay [3]; 99.5% (inactive) in assay [4]; 91.8% (inactive) in assay [5]; 93.3% in assay [6] (setting [9]); 91.8% in assay [6] (setting [10]). In addition, the Her2 level in assay [2] is 103% (inactive). Also, the differential viability (reversal) in assay [6] (H69AR cells + 2 uM doxorubicin) was -1.57% (inactive). Further, the inhibition in assay [7] is -2.8% (inactive); in assay [8], 10.7% (inactive).
With `CCOc1ccccc1C(=O)N1CCN(c2cccc(Cl)c2)CC1`, the viability is 118% in assay [1]; 118% (inactive) in assay [3]; 23.3% (active) in assay [4]; 28.2% (active) in assay [5]; 63.8% in assay [6] (setting [9]); 28.2% in assay [6] (setting [10]). Also, the Her2 level in assay [2] is 80% (inactive). Besides, the differential viability (reversal) in assay [6] (H69AR cells + 2 uM doxorubicin) is -35.7% (inactive). Moreover, the inhibition in assay [7] is -4.53% (inactive); in assay [8] it was 1.15% (inactive).
On to `O=C(NCc1ccccc1)c1ccc(OC2CSC2)cc1`, for which the viability is 88% in assay [1]; 88% (inactive) in assay [3]; 91.5% (inactive) in assay [4]; 112% (inactive) in assay [5]; 93.6% in assay [6] (setting [9]); 112% in assay [6] (setting [10]). Besides, in assay [2], the Her2 level is 103% (inactive). Also, in assay [6] (H69AR cells + 2 uM doxorubicin), the differential viability (reversal) is 18.5% (inactive). For the same compound, the results for the inhibition in assay [7] and in assay [8] were 2.34% (inactive) and -11% (inactive), respectively.
On to `CCOc1ccc(C(=O)OCc2nnc(-c3cccs3)o2)cc1OC`, for which the viability in assay [1] is 106%; in assay [3], 106% (inactive); in assay [4] it was 116% (inactive); in assay [5] it was 99.9% (inactive); in assay [6] (setting [9]) it was 74%; in assay [6] (setting [10]) it was 99.9%. Also, in assay [2], the Her2 level was 96% (inactive). Moreover, in assay [6] (H69AR cells + 2 uM doxorubicin), the differential viability (reversal) is 25.9% (inactive). The inhibition in assay [7] was -3.12% (inactive); in assay [8], 2.38% (inactive).
As for `COc1cc(C(=O)OCC(=O)N(C)Cc2ccccc2)cc(OC)c1OC`, the viability in assay [1] is 106%; in assay [3] it was 106% (inactive); in assay [4] it was 103% (inactive); in assay [5], 94.8% (inactive); in assay [6] (setting [9]), 97.4%; in assay [6] (setting [10]) it was 94.8%. The Her2 level in assay [2] was 96.5% (inactive). Also, the differential viability (reversal) in assay [6] (H69AR cells + 2 uM doxorubicin) is -2.6% (inactive). The inhibition in assay [7] is -5.34% (inactive); in assay [8], 0.79% (inactive).
As to `CCOC(=O)c1c(C)oc2ccc(OCC(N)=O)cc12`, the viability is 120% in assay [1]; 120% (inactive) in assay [3]; 72.3% (inactive) in assay [4]; 97.1% (inactive) in assay [5]; 95.4% in assay [6] (setting [9]); 97.1% in assay [6] (setting [10]). Besides, the Her2 level in assay [2] was 95% (inactive). Besides, in assay [6] (H69AR cells + 2 uM doxorubicin), the differential viability (reversal) was 1.68% (inactive). The inhibition in assay [7] is -0.79% (inactive); in assay [8] it was -5.4% (inactive).
For `Cc1ccc(-n2nc(C(=O)N3CCN(C)CC3)c3c4ccccc4n(C)c3c2=O)cc1`, the viability was 90.5% in assay [1]; 90.5% (inactive) in assay [3]; 99.9% (inactive) in assay [4]; 96.8% (inactive) in assay [5]; 93.9% in assay [6] (setting [9]); 96.8% in assay [6] (setting [10]). For the same compound, the Her2 level in assay [2] was 80% (inactive). In addition, the differential viability (reversal) in assay [6] (H69AR cells + 2 uM doxorubicin) was 2.81% (inactive). Further, the inhibition was -1.97% (inactive) in assay [7] and -1.61% (inactive) in assay [8].
For the compound `CCC(Sc1nc(-c2ccccc2)c(C#N)c(=O)[nH]1)C(=O)Nc1cc(C)on1` (stereo not given), the viability is 90.5% in assay [1]; 90.5% (inactive) in assay [3]; 83% (inactive) in assay [4]; 101% (inactive) in assay [5]; 101% in assay [6] (setting [9]); 101% in assay [6] (setting [10]). Also, in assay [2], the Her2 level was 111% (inactive). The differential viability (reversal) in assay [6] (H69AR cells + 2 uM doxorubicin) is 0.62% (inactive). The inhibition in assay [7] was -1.54% (inactive); in assay [8], -8.67% (inactive).
For the compound `CCOC(=O)N1CCN(c2c(N3CCc4ccccc4C3)c(=O)c2=O)CC1`, the viability in assay [1] is 87%; in assay [3] it was 87% (inactive); in assay [4], 99.9% (inactive); in assay [5], 91.7% (inactive); in assay [6] (setting [9]) it was 85.4%; in assay [6] (setting [10]), 91.7%. Besides, in assay [2], the Her2 level was 86% (inactive). In addition, the differential viability (reversal) in assay [6] (H69AR cells + 2 uM doxorubicin) was 6.33% (inactive). Also, the inhibition was -2% (inactive) in assay [7] and -3.11% (inactive) in assay [8].
For `CCC(C)Nc1nc2c(c(=O)n(C)c(=O)n2C)n1Cc1ccc(F)cc1` (stereo not given), the viability in assay [1] was 90.5%; in assay [3], 90.5% (inactive); in assay [4], 88.6% (inactive); in assay [5] it was 83.3% (inactive); in assay [6] (setting [9]) it was 97.6%; in assay [6] (setting [10]), 83.3%. Moreover, in assay [2], the Her2 level is 86.5% (inactive). Also, the differential viability (reversal) in assay [6] (H69AR cells + 2 uM doxorubicin) was -14.3% (inactive). Also, the inhibition in assay [7] is -5.27% (inactive); in assay [8], 5.08% (inactive).
